Drawing on ChEMBL document CHEMBL4428034, “Bioactive Isoprenoid-Derived Natural Products from a Dongsha Atoll Soft Coral Sinularia erecta” (J Nat Prod, 2016), this text covers inhibition and IC50 for nine compounds.

Each structure is given as a SMILES string. Bounds are passed on as bounds.

The test system of experiment [1] is Neutrophil. Nature of the experiment: Anti-inflammatory activity in FMLP/CB-stimulated human neutrophils assessed as inhibition of superoxide generation at 10 uM preincubated for 5 mins followed by cytochalasin B and FMLP stimulation for 3 mins and 10 mins respectively by ferricytochrome c reduction based assay relative to control. In kind it is functional. The method in brief:
(§1)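 Percent inhibition at 10 μM relative to control in fMLP/CB-stimulated human neutrophils. Values are mean ± SEM (n = 3), with significance tested against the control value.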

Experiment [2] has as its system Neutrophil. Nature of the experiment: Anti-inflammatory activity in FMLP/CB-stimulated human neutrophils assessed as inhibition of superoxide generation preincubated for 5 mins followed by cytochalasin B and FMLP stimulation for 3 mins and 10 mins respectively by ferricytochrome c reduction based assay. In kind it is functional, cell-based. The method in brief: (§2)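 In fMLP/CB-stimulated human neutrophils, IC50 was taken as the concentration giving 50% inhibition. Values are mean ± SEM (n = 3).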

The test system of experiment [3] is Neutrophil. Nature of the experiment: Anti-inflammatory activity in FMLP/CB-stimulated human neutrophils assessed as inhibition of elastase release at 10 uM preincubated for 5 mins followed by FMLP/CB stimulation for 10 mins using MeO-Suc-Ala-Ala-Pro-Val-p-nitroanilide as substrate relative to control. In kind it is functional. An outline of the steps: as §1

Experiment [4] has as its system Neutrophil. Nature of the experiment: Anti-inflammatory activity in FMLP/CB-stimulated human neutrophils assessed as inhibition of elastase release preincubated for 5 mins followed by FMLP/CB stimulation for 10 mins using MeO-Suc-Ala-Ala-Pro-Val-p-nitroanilide as substrate. In kind it is functional, cell-based. An outline of the steps: as §2
Experiment [5] has as its system K562. Nature of the experiment: Cytotoxicity against human K562 cells assessed as growth inhibition after 3 days by alamar blue assay. It is filed as functional, cell-based. To be noted: K562, 72 h.
Experiment [6] relates to MOLT-4. Nature of the experiment: Cytotoxicity against human MOLT4 cells assessed as growth inhibition after 3 days by alamar blue assay. In kind it is functional, cell-based. To be noted: MOLT-4, 72 h. The method in brief: (§3)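 Cells were seeded at 5 × 10^3 to 1 × 10^4 per well and kept in a humidified 5% CO2 incubator. After 3 days in culture, Alamar Blue was added for 4 h and absorbance read at 595 nm. IC50 is the concentration that reduced cell growth by 50%.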
A general note: The colour change of resazurin is a common sign of viable cells or microbes.

The test system of experiment [7] is CCRF-CEM. The experiment in a line: Cytotoxicity against human CCRF-CEM cells assessed as growth inhibition after 3 days by alamar blue assay. In kind it is functional, cell-based. To be noted: 72 h. An outline of the steps:
as §3

By inhibition is commonly meant the drop in the measured response relative to a control, in per cent. The IC50 is the concentration at which inhibition is half-maximal. Turning to `C=C(C)[C@H]1CC(=O)[C@@H]2[C@@H](C1)[C@H]1C(=O)O[C@H]3C[C@@]4(C)O[C@@H]2C(=O)[C@H]4[C@@H]13`, the inhibition at 10 µM in experiment [1] came to 16%; in experiment [3] it was 18%. Besides, the IC50 in experiment [2] and in experiment [4] was more than 10 µM throughout.
For the compound `C=C(C)[C@@H]1CCC(=C)[C@@H](OO)CCC(=C)[C@H]2CC[C@@](C)(O2)[C@@H](O)C1`, the IC50 was 9.2 µM in experiment [5], more than 10 µM in experiment [2] and more than 10 µM in experiment [4]. For the same compound, the values for the inhibition at 10 µM in experiment [1] and in experiment [3] were 24% and 33%, respectively.
As for `C=C(C)C(CCC(C)=O)C[C@@H]1O[C@@]1(C)C/C=C/C(C)=O` (stereo partly specified), the IC50 was 8.6 µM in experiment [5], 9.7 µM in experiment [6], more than 10 µM in experiment [2] and more than 10 µM in experiment [4]. Besides, the inhibition at 10 µM was 13% in experiment [1] and 17% in experiment [3].
On to `CCCCCCCCC/C(C)=C\C(=O)NCCc1ccc(O)cc1`, for which the IC50 is 9.7 µM in experiment [6], 6.3 µM in experiment [7], more than 10 µM in experiment [2] and 1 µM in experiment [4]. Besides, the inhibition at 10 µM was determined as 48% in experiment [1] and 102% in experiment [3].
In the case of `COC(=O)[C@@]1(CCl)O[C@@]2(O)C[C@H]1C[C@@H](O)[C@]13O[C@H]1[C@H](C[C@@]1(C)CC(=O)[C@H](C2)O1)OC3=O`, the results for the inhibition at 10 µM in experiment [1] and in experiment [3] were 7% and 14%, respectively. The IC50 in experiment [2] and in experiment [4] was more than 10 µM throughout.
For `C=C(C)[C@@H]1C[C@H]2O[C@](O)(C1)C[C@@H](OC(C)=O)C(=O)/C=C(/C)C[C@@H]1OC(=O)[C@]23O[C@@H]13`, the inhibition at 10 µM in experiment [1] came to 100%; in experiment [3] it was 113%. Besides, the IC50 in experiment [2] was determined as 2.3 µM; in experiment [4] it was 0.9 µM.
For `C=C(C(=O)OC)[C@H]1CC(=O)C[C@@H]2O[C@@H]3[C@H](C[C@](C)(O)CC2=O)OC(=O)[C@@]32O[C@@H]2C1` the same measures were 55%, 93%, 8.5 µM and 3.8 µM.
Consider `CC[C@H](Nc1ncnc2[nH]cnc12)c1nc2cccc(F)c2c(=O)n1-c1ccccc1` [IDELALISIB], for which the inhibition at 10 µM in experiment [1] was found to be 103%; in experiment [3], 100%. In addition, the IC50 in experiment [2] worked out at 0.07 µM; in experiment [4] it was 0.3 µM.
On to `C=C(C)[C@@H]1CCC2=C[C@H](C[C@@]3(C)CC(=O)[C@H](CC(=O)C1)O3)OC2=O`, for which the figures for the inhibition at 10 µM in experiment [1] and in experiment [3] were 15% and 19%, respectively. Further, the IC50 in experiment [2] and in experiment [4] was more than 10 µM in each case.
